Experimental findings from ChEMBL document CHEMBL2331200, “Synthesis and bioevaluation of [(18)F]4-fluoro-m-hydroxyphenethylguanidine ([(18)F]4F-MHPG): a novel radiotracer for quantitative PET studies of cardiac sympathetic innervation” (Bioorg Med Chem Lett, 2013) are described below.

A short description of series [1]: Biodistribution in iv dosed rhesus monkey left ventricle. It counts as ADME, organism-based, Macaca mulatta, Heart left ventricle. As to conditions: in vivo; call rule not given here. In outline: (§1)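 Dynamic PET imaging of a single nonhuman primate after injection of the 18F tracer. Regional heart, liver and lung activity was read from the images. Heart-to-blood activity ratios were taken at 80–90 min post-injection.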

Series [2] can be described thus: Biodistribution in iv dosed rhesus monkey liver. It counts as ADME, organism-based, Macaca mulatta. The settings on record: in vivo. In outline: as §1
A short description of series [3]: Biodistribution in iv dosed rhesus monkey lungs. It counts as ADME, organism-based, Macaca mulatta, Lung. As to conditions: in vivo. In outline: as §1
A short description of series [4]: Biodistribution in iv dosed rhesus monkey heart. The settings on record: in vivo. It counts as ADME, organism-based, Macaca mulatta. A digest of the protocol:
as §1

For the next series, the system named is Heart. Nature of the series: Drug uptake in rat heart assessed as neuronal uptake rate per gram of wet weight after 10 mins constant infusion measured up to 140 mins. It counts as ADME, tissue-based. As to conditions: ex_vivo. In outline: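 Isolated working rat heart with uptake-2 blocked by 54 μM corticosterone in the perfusion buffer. Radiotracer was infused for 10 min at constant perfusate concentration to give the neuronal uptake rate Kup (ml/min/g wet).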

For `N=C(N)NCCc1ccc([18F])c(O)c1`, the Drug uptake entry in series [1] is recorded as “Active”; in series [2], “Active”; in series [3], “Not Active”; in series [4], “Active”.
Consider `N=C(N)NCc1ccc([18F])cc1`, for which the Drug uptake in the series with Heart is 1.2 mL/min/g.
With `C[C@H](N[11CH3])[C@H](O)c1cccc(O)c1`, the Drug uptake result in series [2] is given as “Active”.
On the same count and under the same terms, next, `N=C(N)NCc1cccc([123I])c1` [IOBENGUANE I 123]: “Active”.
